High-throughput results as filed in PubChem BioAssay.
TRPC6 act: activates the mouse TRPC6 cation channel; Q61143; HEK293-TRPC6 membrane potential dye fluorescence; active compounds read high; B-score at 10 µM; 310,000 compounds, 0.13% hits; AID 2550;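 active = B-score of the integrated fluorescence ratio above library mean plus 3 SD, and starting fluorescence ratio within library mean plus 5 SD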;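 also: higher score means more depolarization so channel activation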
TRPC4 act: TRPC4 (mouse) channel activation | Q9QUQ5 | B-score at 10 µM | HEK293 TRPC4beta/mu-opioid, Fluo4 calcium fluorescence; active compounds read high | 310,000 compounds, 0.49% hits;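 active = B-score above 5 SD of library B-scores, and initial fluorescence ratio not above library mean plus 5 SD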;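 also: positive B-score marks a calcium rise read as TRPC4 activation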
Target sequence (Q9QUQ5 whole entry, looked up): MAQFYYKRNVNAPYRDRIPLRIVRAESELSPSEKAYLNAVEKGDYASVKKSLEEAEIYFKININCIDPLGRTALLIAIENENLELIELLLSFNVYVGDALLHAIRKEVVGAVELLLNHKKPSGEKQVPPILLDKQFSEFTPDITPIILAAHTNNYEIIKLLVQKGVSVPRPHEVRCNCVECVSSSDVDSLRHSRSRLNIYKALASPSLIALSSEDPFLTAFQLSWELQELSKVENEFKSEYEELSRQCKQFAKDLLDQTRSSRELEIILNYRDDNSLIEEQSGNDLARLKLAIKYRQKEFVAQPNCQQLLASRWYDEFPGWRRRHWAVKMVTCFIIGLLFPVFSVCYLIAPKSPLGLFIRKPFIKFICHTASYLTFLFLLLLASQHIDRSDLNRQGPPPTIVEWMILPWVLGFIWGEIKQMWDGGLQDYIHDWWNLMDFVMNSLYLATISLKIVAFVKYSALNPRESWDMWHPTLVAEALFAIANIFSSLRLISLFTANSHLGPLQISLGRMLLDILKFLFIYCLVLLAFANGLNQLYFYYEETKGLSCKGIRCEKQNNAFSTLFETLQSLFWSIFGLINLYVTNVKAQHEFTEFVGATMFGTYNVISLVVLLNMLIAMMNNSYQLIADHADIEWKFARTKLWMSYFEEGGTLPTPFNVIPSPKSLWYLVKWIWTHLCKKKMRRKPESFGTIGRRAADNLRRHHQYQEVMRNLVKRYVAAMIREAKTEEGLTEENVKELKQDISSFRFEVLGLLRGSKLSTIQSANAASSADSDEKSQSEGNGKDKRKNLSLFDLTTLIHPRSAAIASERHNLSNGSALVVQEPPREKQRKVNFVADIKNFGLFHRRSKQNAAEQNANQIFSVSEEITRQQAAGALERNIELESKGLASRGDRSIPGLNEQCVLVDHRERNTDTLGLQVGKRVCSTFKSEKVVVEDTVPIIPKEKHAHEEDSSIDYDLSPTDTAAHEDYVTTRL
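Incubation: 45 min room-temperature Fluo4 loading, 110 s read / System: HEK293 cells stably co-expressing mouse TRPC4beta and mu-opioid receptor / Signal: Fluo4 fluorescence, kinetic / Control set: buffer (low) and maximal DAMGO (high) / Measure: integrated baseline-normalised fluorescence ratio, converted to per-well B score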
TRPC6 inh: blocks the mouse TRPC6 cation channel; Q61143; HEK293-TRPC6, membrane potential dye, ACh-evoked depolarization; active compounds read low; B-score at 10 µM; 310,000 compounds, 1.1% hits; AID 2553;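 active = B-score under library mean minus 3 SD, initial fluorescence not abnormally high, positive integrated signal ratio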;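 also: B-score derived from integrated fluorescence ratio over the kinetic read; more negative B-score means stronger inhibition of depolarization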
TRPC4 potent: TRPC4 (mouse) allosteric potentiation; Q9QUQ5; HEK293 TRPC4beta/mu-opioid, DAMGO EC20, Fluo-4 Ca2+ flux; active compounds read high; B-score at 10 µM; 310,000 compounds, 0.42% hits;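 active = B-score of calcium response area above 5 SD of library B-scores, with initial fluorescence ratio within 5 SD of library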;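 also: B-score of integrated fluorescence ratio over time as area under calcium response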
TRPC4 inh: TRPC4 (mouse) channel inhibition; Q9QUQ5; HEK293 TRPC4beta/mu-opioid, DAMGO-evoked Fluo4 calcium flux; active compounds read low; B-score at 10 µM; 300,000 compounds, 0.39% hits;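 active = B-score over 3 SD under the library average, no early fluorescence shift, positive overall ratio signal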
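Assay system: HEK293 cells with stable TRPC4beta plus mu-opioid receptor expression. Dosing: single dose. Measured by: Fluo4 Ca2+ flux fluorescence. Also added: DAMGO in two steps, submaximal then maximal. Read-out: B score from integrated Fluo4 fluorescence ratio.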
TRPC4 sel inh 2: second check of whether TRPC6 inhibitors also affect mouse TRPC4; shares compounds with TRPC6 inh; HEK293 TRPC4/MOR, membrane potential dye fluorescence; channel activated by saturating DAMGO dose; inhibition, % at 10 µM; 920 compounds, 42% hits; AID 2776;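 active = compounds whose fluorescence signal differed from control wells by over 3 SD, either direction, in both duplicate plates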
TRPC4 spec: tests whether TRPC6 inhibitors also affect mouse TRPC4; shares compounds with TRPC6 inh; HEK293 TRPC4/mu-opioid, membrane potential fluorescence; activity change, negative = inhibition, % at 10 µM; 920 compounds, 61% hits;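 active = rise or fall in signal beyond 3 SD of buffer-only wells in both replicate plates, either sign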;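 also: integrated kinetic ratio of fluorescence range over baseline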
HEK293 MPD ctr 2-1: parental HEK293 nonspecific activity of TRPC6 inhibitors, second screen; signal change vs control, % at 10 µM; AID 2779; 920 compounds, 31% hits; shares compounds with TRPC6 inh; parental HEK293 membrane potential dye fluorescence; maximal acetylcholine challenge after compound addition;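 active = membrane potential signal moving either way by over 3 SD of the maximum-effect control, in both duplicate plates, meaning non-specific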
HEK293 MPD ctr-1: checks TRPC6 inhibitor effects in parental HEK293 cells; shares compounds with TRPC6 inh; 920 compounds, 60% hits; membrane potential signal change, % at 10 µM; AID 2780; parental HEK293 membrane potential dye fluorescence;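 active = membrane potential signal shifting up or down by more than 3 SD of buffer-only wells, on both duplicate plates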
HEK293 MPD ctr-2: checks TRPC6 modulator effects in parental HEK293 cells | shares compounds with TRPC6 inh | membrane potential dye fluorescence | membrane potential signal change, % at 10 µM | 2,400 compounds, 51% hits | AID 488924;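 active = membrane potential signal moves up or down beyond 5 SD from buffer-only wells, on both duplicate plates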
HEK293 MPD ctr 2-2: second counter-screen for TRPC6 modulators: effect in parental HEK293 cells; shares compounds with TRPC6 inh; membrane potential dye fluorescence; after compound, maximal acetylcholine stimulation; inhibition, % at 10 µM; 2,400 compounds, 14% hits; AID 488926;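 active = membrane potential signal drops by more than 5 SD from the mean control signal, in both duplicate plates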;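 also: plate controls were acetylcholine ECmax control wells for no effect and buffer only wells for full effect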
TRPC4 ctr mod: tests whether TRPC6 modulators also affect mouse TRPC4 | shares compounds with TRPC6 inh | HEK293 TRPC4/mu-opioid, membrane potential fluorescence | percent change from control (negative = decrease, positive = increase), % at 10 µM | 2,400 compounds, 69% hits | AID 488927;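 active = membrane potential signal moved up or down beyond 5 SD of buffer control wells, in both duplicate plates, actives on both sides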;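 also: plate controls were assay buffer wells for no effect and DAMGO maximal-effect wells for full effect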
TRPC4 ctr inh 2: mouse TRPC4 off-target activity of TRPC6 modulators, second screen; shares compounds with TRPC6 inh; HEK293 TRPC4/mu-opioid, membrane potential dye fluorescence; stimulated with maximal-effect DAMGO; inhibition, % at 10 µM; 2,400 compounds, 55% hits;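 active = drop in membrane potential signal beyond 5 SD of the control wells in both duplicate plates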;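 also: TRPC4 counter screen for TRPC6 hits run under conditions tuned for TRPC6 not TRPC4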
TRPC6 inh conf: confirmation of mouse TRPC6 inhibitors; shares compounds with TRPC6 inh; HEK293-TRPC6, membrane potential dye, ACh-evoked depolarization; inhibition, % at 10 µM; 3,300 compounds, 43% hits; AID 488960;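 active = fluorescence ratio falls more than 5 SD below the full-stimulation control mean, in both duplicate runs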;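 also: integrated fluorescence ratio of peak minus minimum over baseline after agonist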
TRPC6 act conf: mouse TRPC6 activator confirmation; shares compounds with TRPC6 inh; 2,800 compounds, 11% hits; activation, % at 10 µM; AID 488961; HEK293-TRPC6 membrane potential dye fluorescence, FDSS;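 active = ratio signal rise beyond 5 SD above unstimulated control wells' mean, seen in both duplicate runs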;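 also: plate controls were buffer EC0 wells for no effect and acetylcholine ECmax response for full effect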
* hit, by the source's call; i = inactive; . = not tested or not shown. Sampled rows, rich in hits. Any-hit rate of the full collection: about 2.3%.

SMILES | TRPC6 act | TRPC4 act | TRPC6 inh | TRPC4 potent | TRPC4 inh | TRPC6 inh conf | TRPC6 act conf | others
O=C(COc1ccccc1)NC1CCCCCCC1 | i | i | -5.96* | 39* | i | i | . | HEK293 MPD ctr-2=102.0%*;HEK293 MPD ctr 2-2=i;TRPC4 ctr mod=77.0%*;TRPC4 ctr inh 2=i
COc1ccc(C2C(C(N)=O)=C(C)Nc3nc(CCCO)nn32)cc1 (stereo unspecified) | i | i | i | i | i | . | .
COc1cc(-c2noc(C)c2-c2ccc3[nH]ccc3c2)cc(OC)c1OC | i | i | i | i | i | . | .
COC(=O)CSc1nc2c(cnn2-c2ccc(F)cc2)c(=O)[nH]1 | i | i | i | i | i | . | .
COc1ccc(-n2c(-c3ccc(Br)cc3)c[n+]3c2SC(C)C3)cc1 (stereo unspecified) | i | i | -5.91* | i | i | 47.5%* | i | HEK293 MPD ctr-2=-142.5%*;HEK293 MPD ctr 2-2=79.5%*;TRPC4 ctr mod=-21.0%*;TRPC4 ctr inh 2=42.0%*
O=C1/C(=C/c2ccccc2)SC(=S)N1N1C(=O)C2CC2C1=O (stereo unspecified) | i | i | -8.75* | i | i | i | i | TRPC4 sel inh 2=i;TRPC4 spec=i;HEK293 MPD ctr 2-1=i;HEK293 MPD ctr-1=i
CC1=Nc2ncnn2C(c2ccccc2)/C1=N\O (stereo unspecified) | i | i | i | i | i | . | .
Fc1ccc(-c2n[nH]c(=S)c3ccccc23)cc1 | i | i | i | i | i | . | .
CCc1ccc(NC(=O)C2=CC(c3ccc(OC)c(OC)c3)=NS(=O)(=O)N2C)cc1 | i | i | -5.74* | i | i | i | i | HEK293 MPD ctr-2=i;HEK293 MPD ctr 2-2=i;TRPC4 ctr mod=-17.5%*;TRPC4 ctr inh 2=65.5%*
COc1ccccc1NC(=O)c1ccc(NC(=O)CSc2n[nH]c(N)n2)cc1 | i | i | i | i | i | . | .
CC(C)(CSc1ccccn1)NS(=O)(=O)c1ccccc1 | i | i | i | i | i | . | .
Cc1nc(C)c(CCNC(=O)c2ccccc2)s1 | i | i | -6.05* | i | i | i | i | HEK293 MPD ctr-2=i;HEK293 MPD ctr 2-2=i;TRPC4 ctr mod=i;TRPC4 ctr inh 2=i
COCCn1c(=N)c(C(=O)NCCc2ccccc2)cc2c(=O)n3cccc(C)c3nc21 | i | i | i | i | i | . | .
Nc1c2c(nc3sc4c(c13)CCCC4)CCCCCC2 | i | i | i | i | i | . | .
